Laboratory results as given in ChEMBL document CHEMBL3739347, “Tubulin modulating antifungal and antiproliferative pyrazinone derivatives” (Bioorg Med Chem, 2016).

How the values were obtained:
Type in all cases: functional
[1] = tested on: Parastagonospora nodorum; experiment: Antifungal activity against Stagonospora nodorum infected in wheat seedlings at 10 ppm relative to control
In short: (§1)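 Wheat seedlings, treated the day before, inoculated with a Stagonospora nodorum spore suspension. Held in a saturated atmosphere at 20 °C for 48 h, then 5 days in a growth chamber at 22 °C, then disease rated. Rates in ppm. Scored as percent control relative to untreated control plants.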

[2] = tested on: Puccinia triticina; experiment: Antifungal activity against Puccinia recondita f. sp. tritici infected in wheat seedlings at 2 ppm relative to control
In short: (§2)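 Test suspension sprayed to run-off on Stevens wheat seedlings. Next day inoculated with a Puccinia recondita f. sp. tritici spore suspension. Held 24 h in a saturated atmosphere at 20 °C, then 7 days in a 20 °C growth chamber before disease rating. Rates in ppm. Given as percent control versus untreated control plants.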

[3] = tested on: Puccinia triticina; experiment: Antifungal activity against Puccinia recondita f. sp. tritici infected in wheat seedlings at 10 ppm relative to control; in short: as §2
[4] = tested on: Parastagonospora nodorum; experiment: Antifungal activity against Stagonospora nodorum infected in wheat seedlings at 40 ppm relative to control; in short: as §1
[5] = tested on: Botrytis cinerea; experiment: Antifungal activity against Botryotinia fuckeliana infected in orange pixie tomato seedlings at 40 ppm relative to control
In short: (§3)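 Orange Pixie tomato seedlings sprayed to run-off with test suspension, then inoculated next day with a Botryotinia fuckeliana spore suspension. Kept saturated at 20 °C for 48 h, then 1 more day at 24 °C in a growth chamber before rating. Rates in ppm. Expressed as percent control relative to untreated control plants.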

[6] = tested on: Botrytis cinerea; experiment: Antifungal activity against Botryotinia fuckeliana infected in orange pixie tomato seedlings at 10 ppm relative to control; in short: as §3
[7] = tested on: Botrytis cinerea; experiment: Antifungal activity against Botryotinia fuckeliana infected in orange pixie tomato seedlings at 2 ppm relative to control; in short: as §3
[8] = tested on: Parastagonospora nodorum; experiment: Antifungal activity against Stagonospora nodorum infected in wheat seedlings at 2 ppm relative to control; in short: as §1
[9] = tested on: Puccinia triticina; experiment: Antifungal activity against Puccinia recondita f. sp. tritici infected in wheat seedlings at 40 ppm relative to control; in short: as §2
[10] = tested on: Parastagonospora nodorum; experiment: Antifungal activity against Stagonospora nodorum infected in wheat seedlings at 200 ppm relative to control; in short: as §1
[11] = tested on: Puccinia triticina; experiment: Antifungal activity against Puccinia recondita f. sp. tritici infected in wheat seedlings at 200 ppm relative to control; in short: as §2
[12] = tested on: Botrytis cinerea; experiment: Antifungal activity against Botryotinia fuckeliana infected in orange pixie tomato seedlings at 200 ppm relative to control; in short: as §3

Row | SMILES | Activity [1] [%] | Activity [2] [%] | Activity [3] [%] | Activity [4] [%] | Activity [5] [%] | Activity [6] [%] | Activity [7] [%] | Activity [8] [%] | Activity [9] [%] | Activity [10] [%] | Activity [11] [%] | Activity [12] [%]
1 | CC(Cn1c(-c2c(F)cc(F)cc2F)c(Cl)nc(-n2cccn2)c1=O)C(F)(F)F (centres undefined) | 0 | 92 | 100 | 100 | 99 | 99 | 99 | 0 | 100 |  |  | 
2 | C=CCn1c(-c2c(F)cc(F)cc2F)c(Cl)nc(-n2cccn2)c1=O | 97 | 0 | 89 | 100 | 99 | 99 | 70 | 0 | 99 |  |  | 
3 | CC(C)Cn1c(-c2c(F)cccc2F)cnc(-n2cccn2)c1=O | 0 |  | 0 | 0 |  |  |  |  | 0 | 0 | 98 | 
4 | CC(C)Cn1c(-c2c(F)cccc2F)c(Cl)nc(-c2nccn2C)c1=O | 0 |  | 0 | 0 | 0 | 0 |  |  | 0 | 0 | 0 | 0
5 | CC[C@H](C)Cn1c(-c2c(F)cccc2F)c(Cl)nc(C#N)c1=O |  |  |  | 0 | 99 |  |  |  | 74 | 0 | 96 | 99
6 | O=c1c(-n2cccn2)nc(Cl)c(-c2c(F)cc(F)cc2F)n1CC(F)(F)C(F)(F)F | 89 | 91 | 99 | 100 | 100 | 100 | 99 | 0 | 100 |  |  | 
7 | CC(C)Cn1c(-c2c(F)ccc(F)c2F)c(Cl)nc(-n2cccn2)c1=O | 87 | 32 | 99 | 100 | 100 | 98 | 94 | 0 | 100 |  |  | 
8 | O=c1c(-n2cccn2)nc(Cl)c(-c2c(F)cc(F)cc2F)n1-c1cccc(Cl)c1 | 99 | 86 | 99 | 99 | 100 | 99 | 97 | 73 | 100 |  |  | 
9 | CC(C)Cn1c(-c2c(F)cccc2F)c(Cl)nc(-c2ccncc2)c1=O | 0 | 0 | 0 | 0 | 0 | 0 | 0 | 0 | 0 |  |  | 
10 | O=c1c(-n2cccn2)nc(Cl)c(-c2c(F)cc(F)cc2F)n1CC1CC1 | 100 | 80 | 100 | 100 | 99 | 98 | 98 | 0 | 100 |  |  | 
11 | Cc1ccn(-c2nc(Cl)c(-c3c(F)cccc3F)n(CC(C)C)c2=O)n1 | 0 | 25 | 94 | 95 | 100 | 100 | 95 | 0 | 100 |  |  | 
12 | CC[C@H](C)Cn1c(-c2c(F)cccc2F)c(Cl)nc(-n2ccnc2)c1=O | 0 |  | 0 | 0 | 0 | 0 |  |  | 0 | 0 | 0 | 0
13 | CC(C)Cn1c(C(C)(C)C)c(Cl)nc(-n2cccn2)c1=O |  |  |  | 0 | 0 |  |  |  | 0 | 0 | 0 | 0
14 | CC(C)Cn1c(C2CC2)c(Cl)nc(-n2cccn2)c1=O |  |  |  | 0 | 0 |  |  |  | 0 | 0 | 0 | 0
15 | CC(C)Cn1c(-c2c(F)cccc2F)c(Cl)nc(-c2cccnc2)c1=O | 0 | 0 | 0 | 0 | 0 | 0 | 0 | 0 | 0 |  |  | 
16 | CC(C)Cn1c(-c2c(F)cccc2F)c(Cl)nc(-c2nccs2)c1=O | 0 | 0 | 0 | 0 | 0 | 0 | 0 | 0 | 0 |  |  | 
17 | Cc1nc(-n2cccn2)c(=O)n(CC(C)C)c1-c1c(F)cccc1F | 0 | 0 | 92 | 98 | 100 | 99 | 0 | 0 | 100 |  |  | 
18 | CC[C@H](C)Cn1c(-c2c(F)cccc2F)c(Cl)nc(-n2cncn2)c1=O |  |  |  | 94 | 100 |  |  |  | 98 | 100 | 98 | 100
19 | O=c1c(-n2cccn2)nc(Cl)c(-c2c(F)cc(F)cc2F)n1-c1ccc(Cl)cc1 | 100 | 96 | 100 | 100 | 99 | 99 | 92 | 78 | 100 |  |  | 
20 | CC[C@H](C)Cn1c(-c2c(F)cccc2F)c(Cl)nc(C(=O)NC)c1=O | 0 | 0 | 74 | 51 | 99 | 90 | 57 | 0 | 99 |  |  | 
21 | O=c1c(-n2cccn2)nc(Cl)c(-c2c(F)cc(F)cc2F)n1CC(F)(F)C(F)(F)C(F)(F)F | 78 | 68 | 96 | 99 | 100 | 99 | 38 | 0 | 99 |  |  | 
22 | O=c1c(-n2cccn2)nc(Cl)c(-c2c(F)cc(F)cc2F)n1-c1ccccc1Cl | 94 | 97 | 100 | 100 | 100 | 100 | 99 | 0 | 100 |  |  | 
23 | CC[C@H](C)Cn1c(-c2c(F)cccc2F)c(Cl)nc(-n2nccn2)c1=O |  |  |  | 0 | 0 |  |  |  | 19 | 0 | 86 | 97
24 | CC(C)Cn1c(-c2c(F)cccc2F)c(Cl)nc(-c2ccccn2)c1=O |  |  |  | 0 | 99 |  |  |  | 85 | 99 | 99 | 100
25 | O=c1c(-n2cccn2)nc(Cl)c(-c2c(F)cc(F)cc2F)n1-c1ccccc1 | 98 | 45 | 87 | 99 | 100 | 100 | 100 | 60 | 99 |  |  | 
26 | CC[C@H](C)Cn1c(-c2c(F)cccc2F)c(Cl)nc(C(N)=O)c1=O | 0 | 80 | 99 | 95 | 99 | 97 | 92 | 0 | 100 |  |  | 
27 | CC(C)Cn1c(C(C)C)c(Cl)nc(-n2cccn2)c1=O |  |  |  | 0 | 99 |  |  |  | 18 | 0 | 98 | 99
28 | CC(C)Cn1c(C2CCCC2)c(Cl)nc(-n2cccn2)c1=O |  |  |  | 0 | 99 |  |  |  | 91 | 0 | 100 | 100
29 | CCCCn1c(-c2c(F)cc(F)cc2F)c(Cl)nc(-n2cccn2)c1=O | 98 | 26 | 88 | 100 | 100 | 0 | 0 | 0 | 100 |  |  | 
